ChEMBL document CHEMBL1153955, “Indolylarylsulfones bearing natural and unnatural amino acids. Discovery of potent inhibitors of HIV-1 non-nucleoside wild type and resistant mutant strains reverse transcriptase and coxsackie B4 virus” (J Med Chem, 2009)
pEC50, pIC50: −log10 of the molar value.

Tests used:
Influenza A virus H3N2 [1] = assay: Antiviral activity against influenza H3N2 virus in MDCK cells assessed as reduction of virus-induced cytopathicity by visual cytopathic effect scoring method; format: functional, organism-based
[2] = tested on: Respiratory syncytial virus; assay: Antiviral activity against RSV Long in human HeLa cells assessed as protection against virus-induced cytopathicity; format: functional, organism-based
Method in brief: (§1)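 Confluent cell monolayers inoculated with 100 CCID₅₀ virus. After 1-2 h adsorption, residual virus removed and cultures incubated with varying compound concentrations. Cytopathicity scored once it reached completion in untreated infected controls. EC₅₀ = dose reducing virus-induced cytopathogenicity by 50%.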

Coxsackievirus B4 [3] = assay: Antiviral activity against Coxsackievirus B4 in african green monkey Vero cells assessed as protection against virus-induced cytopathicity; format: functional, organism-based; conditions: Enterovirus B; method in brief: as §1
Human respirovirus 3 = assay: Antiviral activity against Parainfluenza virus type 3 in african green monkey Vero cells assessed as protection against virus-induced cytopathicity; format: functional, organism-based; conditions: Human respirovirus 3, Vero; method in brief: as §1
Influenza A virus [4] = assay: Antiviral activity against influenza H1N1 virus in MDCK cells assessed as reduction of virus-induced cytopathicity by visual cytopathic effect scoring method; format: functional, organism-based
[5] = tested on: Human immunodeficiency virus 1; assay: Antiviral activity against HIV1 with reverse transcriptase L100I mutation in human CEM cells assessed as protection against virus-induced cytopathicity; format: functional, organism-based; conditions: Human immunodeficiency virus 1, CCRF-CEM
Method in brief: (§2)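 CEM cells (~3 × 10⁵ cells/mL) were infected with ~100 CCID₅₀ virus per mL and seeded with serial compound dilutions. After 4 days at 37 °C, syncytium (giant cell) formation was scored microscopically. EC₅₀ is the concentration giving 50% protection against virus cytopathicity.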

[6] = tested on: Human immunodeficiency virus 1; assay: Antiviral activity against HIV1 3B in human CEM cells assessed as protection against virus-induced cytopathicity after 4 days; format: functional, organism-based; conditions: Human immunodeficiency virus 1, 3B, CCRF-CEM, 96 h
Method in brief: (§3)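 CEM cells (~3 × 10⁵ cells/mL) infected with ~100 CCID₅₀ per mL of HIV-1 (IIIB) or HIV-2 (ROD), then seeded into wells containing compound dilutions. After 4 days at 37 °C, syncytium (giant cell) formation was examined microscopically. EC₅₀ = concentration protecting CEM cells from HIV cytopathicity by 50%.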

Influenza A virus H3N2 [7] = assay: Antiviral activity against influenza H3N2 virus in MDCK cells assessed as reduction of virus-induced cytopathicity by MTS method; format: functional, organism-based
[8] = tested on: Human immunodeficiency virus 1; assay: Antiviral activity against HIV1 with reverse transcriptase Y181C mutation in human CEM cells assessed as protection against virus-induced cytopathicity; format: functional, organism-based; conditions: Human immunodeficiency virus 1, CCRF-CEM; method in brief: as §2
[9] = tested on: Vesicular stomatitis virus; assay: Antiviral activity against VSV in human HeLa cells assessed as protection against virus-induced cytopathicity; format: functional, organism-based
Sindbis virus = assay: Antiviral activity against Sindbis virus in african green monkey Vero cells assessed as protection against virus-induced cytopathicity; format: functional, organism-based; method in brief: as §1
[10] = Cytotoxicity against feline CRFK cells by MTS assay; format: cell-based, Felis catus; conditions: cat
Human alphaherpesvirus 1 [11] = assay: Antiviral activity against HSV1 KOS in human HEL cells assessed as protection against virus-induced cytopathicity; format: functional, organism-based; conditions: Human alphaherpesvirus 1, KOS
Vaccinia virus = assay: Antiviral activity against Vaccinia virus Lederle in human HEL cells assessed as protection against virus-induced cytopathicity; format: functional, organism-based; conditions: Orthopoxvirus vaccinia
Influenza A virus [12] = assay: Antiviral activity against influenza H1N1 virus in MDCK cells assessed as reduction of virus-induced cytopathicity by MTS method; format: functional, organism-based; conditions: Influenza A virus, H1N1, MDCK
L1210 = assay: Antiproliferative activity against mouse L1210 cells after 2 days; format: cell-based; conditions: L1210, 48 h
Method in brief: (§4)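 Cells seeded at 5 × 10⁴ to 7.5 × 10⁴ cells/200 µL with or without serial compound dilutions; incubated at 37 °C for 2 days (L1210) or 3 days (Molt4/C8, CEM). Cell numbers counted with a Coulter counter. CC₅₀ = concentration reducing proliferation by 50% versus untreated controls, read from plots of cell number (% of control) against concentration. Means of at least two independent experiments.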

Influenza B virus [13] = assay: Antiviral activity against influenza B virus in MDCK cells assessed as reduction of virus-induced cytopathicity by visual cytopathic effect scoring method; format: functional, organism-based
[14] = target: Human immunodeficiency virus type 1 reverse transcriptase (Human immunodeficiency virus 1, UniProt Q72547, L100I); assay: Inhibition of HIV1 reverse transcriptase p66/p51 L100I mutant; conditions: read-out: IC50
Method in brief: (§5)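 Substrate was 0.5 µg poly(rA)/oligo(dT) 10:1 (0.3 µM 3′-OH ends) with 10 µM [³H]dTTP, at 37 °C. Acid-precipitable radioactivity was counted on GF/C filters after TCA washes.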

Influenza B virus [15] = assay: Antiviral activity against influenza B virus in MDCK cells assessed as reduction of virus-induced cytopathicity by MTS method; format: functional, organism-based
Coxsackievirus B4 [16] = assay: Antiviral activity against Coxsackievirus B4 in human HeLa cells assessed as protection against virus-induced cytopathicity; format: functional, organism-based; conditions: Enterovirus B; method in brief: as §1
Human alphaherpesvirus 2 = assay: Antiviral activity against HSV2 G in human HEL cells assessed as protection against virus-induced cytopathicity; format: functional, organism-based; conditions: Human alphaherpesvirus 2, strain G; method in brief: as §1
[17] = Antiproliferative activity against human Molt4/C8 cells after 3 days; format: cell-based; conditions: MOLT-4, 72 h; method in brief: as §4
[18] = tested on: Human immunodeficiency virus 1; assay: Antiviral activity against HIV1 with reverse transcriptase K103N mutation in human CEM cells assessed as protection against virus-induced cytopathicity; format: functional, organism-based; conditions: Human immunodeficiency virus 1, CCRF-CEM; method in brief: as §2
[19] = Cytotoxicity against human HEL cells assessed as drug level causing microscopically detectable alteration of normal cell morphology after 3 days; format: cell-based
[20] = tested on: Human immunodeficiency virus 1; assay: Antiviral activity against HIV1 with reverse transcriptase Y188L mutation in human CEM cells assessed as protection against virus-induced cytopathicity; format: functional, organism-based; conditions: Human immunodeficiency virus 1, CCRF-CEM; method in brief: as §2
Felid alphaherpesvirus 1 = assay: Antiviral activity against Feline herpesvirus in feline […] cells assessed as inhibition of virus-induced cytopathicity; format: functional, organism-based
Feline coronavirus = assay: Antiviral activity against Feline coronavirus in feline […] cells assessed as inhibition of virus-induced cytopathicity; format: functional, organism-based; conditions: Alphacoronavirus 1
CCRF-CEM = assay: Antiproliferative activity against human CEM cells after 3 days; format: cell-based; conditions: 72 h; method in brief: as §4
[21] = target: Human immunodeficiency virus type 1 reverse transcriptase (Human immunodeficiency virus 1, UniProt Q72547); assay: Inhibition of HIV1 reverse transcriptase p66/p51; conditions: read-out: IC50
[22] = target: Human immunodeficiency virus type 1 reverse transcriptase (Human immunodeficiency virus 1, UniProt Q72547, Y181I); assay: Inhibition of HIV1 reverse transcriptase p66/p51 Y181I mutant; conditions: read-out: IC50; method in brief: as §5
[23] = Cytotoxicity against human HeLa cells assessed as drug level causing microscopically detectable alteration of normal cell morphology after 3 days; format: cell-based
Method in brief: (§6)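 Serial compound dilutions added to confluent HeLa or Vero monolayers. MCC = minimum concentration causing microscopically detectable alteration of cell morphology after 3 days of incubation.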

[24] = Cytotoxicity against MDCK cells by MTS assay; format: cell-based, Canis lupus familiaris; conditions: dog
[25] = tested on: Mammalian orthoreovirus 1; assay: Antiviral activity against Reovirus 1 in african green monkey Vero cells assessed as protection against virus-induced cytopathicity; format: functional, organism-based; conditions: Mammalian orthoreovirus 1, Vero; method in brief: as §1
Human alphaherpesvirus 1 [26] = assay: Antiviral activity against thymidine kinase deficient and acyclovir resistant HSV1 KOS in human HEL cells assessed as protection against virus-induced cytopathicity; format: functional, organism-based; conditions: Human alphaherpesvirus 1, KOS
[27] = tested on: Human immunodeficiency virus 2; assay: Antiviral activity against HIV2 ROD in human CEM cells assessed as protection against virus-induced cytopathicity after 4 days; format: functional, organism-based; conditions: Human immunodeficiency virus 2, ROD, CCRF-CEM, 96 h; method in brief: as §3
[28] = tested on: Vesicular stomatitis virus; assay: Antiviral activity against VSV in human HEL cells assessed as protection against virus-induced cytopathicity; format: functional, organism-based
[29] = Cytotoxicity against MDCK cells assessed as drug level causing microscopically detectable alteration of normal cell morphology; format: cell-based, Canis lupus familiaris; conditions: dog
[30] = Cytotoxicity against african green monkey Vero cells assessed as drug level causing microscopically detectable alteration of normal cell morphology after 3 days; format: cell-based; conditions: chlorocebus sabaeus; method in brief: as §6
[31] = tested on: Human immunodeficiency virus 1; assay: Antiviral activity against HIV1 with reverse transcriptase Y181I mutation in human CEM cells assessed as protection against virus-induced cytopathicity; format: functional, organism-based; conditions: Human immunodeficiency virus 1, CCRF-CEM; method in brief: as §2
Punta Toro virus = assay: Antiviral activity against Punta Toro virus in african green monkey Vero cells assessed as protection against virus-induced cytopathicity; format: functional, organism-based; method in brief: as §1
[32] = target: Human immunodeficiency virus type 1 reverse transcriptase (Human immunodeficiency virus 1, UniProt Q72547, K103N); assay: Inhibition of HIV1 reverse transcriptase p66/p51 K103N mutant; conditions: read-out: IC50; method in brief: as §5

Work on `Cc1cc(C)cc(S(=O)(=O)c2c(C(=O)NC(C)CS(N)(=O)=O)[nH]c3ccc(Cl)cc23)c1` (stereo unspecified) yielded a pEC50 (Influenza A virus H3N2 [1]) of under 5.40, a pEC50 [2] of under 4.70 and a pEC50 (Coxsackievirus B4 [3]) of 4.92. It also gave a pEC50 (Human respirovirus 3) of under 4.70, a pEC50 (Influenza A virus [4]) of under 5.40 and a pIC50 [5] of 8.70. The pEC50 [6] was 8.64, the pEC50 (Influenza A virus H3N2 [7]) was under 5.40 and the pIC50 [8] was 6.41. It also gave a pEC50 [9] of under 4.70, a pEC50 (Sindbis virus) of under 4.70 and a CC50 [10] of 11.1 µM. It also gave a pEC50 (Human alphaherpesvirus 1 [11]) of under 5.40, a pEC50 (Vaccinia virus) of under 5.40 and a pEC50 (Influenza A virus [12]) of under 5.40. For the same molecule, the pIC50 (L1210) was 4.82, the pEC50 (Influenza B virus [13]) was under 5.40 and the pIC50 [14] was 8.40. It also gave a pEC50 (Influenza B virus [15]) of under 5.40, a pEC50 (Coxsackievirus B4 [16]) of 5.52 and a pEC50 (Human alphaherpesvirus 2) of under 5.40. It also gave a pIC50 [17] of 5.06, a pIC50 [18] of 7.44 and an MCC at 72 h [19] of 20 µM. For the same molecule, the pIC50 [20] was under 6.00, the pEC50 (Felid alphaherpesvirus 1) was under 5.40 and the pEC50 (Feline coronavirus) was under 5.40. The pIC50 (CCRF-CEM) was 4.89, the pIC50 [21] was 9.40 and the pIC50 [22] was 5.71. It also gave an MCC at 72 h [23] of 100 µM, a CC50 [24] of 12.2 µM and a pEC50 [25] of 4.70. For the same molecule, the pEC50 (Human alphaherpesvirus 1 [26]) was under 5.40, the pEC50 [27] was under 5.00 and the pEC50 [28] was under 5.40. The MCC [29] was 20 µM, the MCC at 72 h [30] was at least 20 µM and the pIC50 [31] was under 6.00. The pEC50 (Punta Toro virus) was under 4.70 and the pIC50 [32] was 6.63.
